Legend:
NCI-H322M = assay: Cytotoxicity against human NCI-H322M cells assessed as cell growth at 10 uM after 48 hrs by SRB assay relative to control; type: functional; conditions: read-out: Activity
In short: (§1)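 First-stage NCI DTP one-dose screen against the 60 human tumour cell line panel. Compounds were tested at a single 10 μM level, and results are given as growth percentage.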

DU-145 = assay: Cytotoxicity against human DU145 cells after 72 hrs by MTT assay; type: functional, cell-based; conditions: for IC50: DU-145, 72 h
In short: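 DU-145 cells grown in RPMI-1640 with 5% heat-inactivated fetal calf serum at 37 °C, 5% CO2. About 2×10^3 cells per well were seeded and incubated for 24 h. Compounds were dissolved in DMSO freshly and diluted into medium (vehicle 0.1% DMSO), then cells were exposed for 72 h. MTT was added for 3 h at 37 °C and absorbance read at 570 nm.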

SN12C = assay: Cytotoxicity against human SN12C cells assessed as cell growth at 10 uM after 48 hrs by SRB assay relative to control; type: functional; conditions: read-out: Activity; in short: as §1
[1] = Cytotoxicity against human EKVX cells assessed as cell growth at 10 uM after 48 hrs by SRB assay relative to control; type: functional; conditions: read-out: Activity
In short: (§2)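 First-stage NCI-60 screen by the NCI Developmental Therapeutics Program. Each compound was tested once at a single concentration of 10 μM against the 60-cell-line panel. Growth percentage was reported for each cell line.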

CCRF-CEM = assay: Cytotoxicity against human CCRF-CEM cells assessed as cell growth at 10 uM after 48 hrs by SRB assay relative to control; type: functional; conditions: read-out: Activity; in short: as §2
IGROV-1 = assay: Cytotoxicity against human IGROV1 cells assessed as cell growth at 10 uM after 48 hrs by SRB assay relative to control; type: functional; conditions: IGROV-1, 48 h, read-out: Activity; in short: as §2
HL-60(TB) = assay: Cytotoxicity against human HL-60(TB) cells assessed as cell growth at 10 uM after 48 hrs by SRB assay relative to control; type: functional; conditions: HL-60, 48 h, read-out: Activity
In short: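 NCI Developmental Therapeutics Program 60-cell-line screen, first stage: a single dose of 10 μM against the panel, reported as percentage growth.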

MCF7 = assay: Cytotoxicity against human MCF7 cells assessed as cell growth at 10 uM after 48 hrs by SRB assay relative to control; type: functional; conditions: MCF7, 48 h, read-out: Activity; in short: as §2
OVCAR-4 = assay: Cytotoxicity against human OVCAR4 cells assessed as cell growth at 10 uM after 48 hrs by SRB assay relative to control; type: functional; conditions: OVCAR-4, 48 h, read-out: Activity; in short: as §1
RPMI-8226 = assay: Cytotoxicity against human RPMI8226 cells assessed as cell growth at 10 uM after 48 hrs by SRB assay relative to control; type: functional; conditions: RPMI-8226, 48 h, read-out: Activity; in short: as §1
CAKI-1 = assay: Cytotoxicity against human Caki1 cells assessed as cell growth at 10 uM after 48 hrs by SRB assay relative to control; type: functional; conditions: CAKI-1, 48 h, read-out: Activity; in short: as §2
HT-29 = assay: Cytotoxicity against human HT-29 cells assessed as cell growth at 10 uM after 48 hrs by SRB assay relative to control; type: functional; conditions: HT-29, 48 h, read-out: Activity; in short: as §2
BT-549 = assay: Cytotoxicity against human BT549 cells assessed as cell growth at 10 uM after 48 hrs by SRB assay relative to control; type: functional; conditions: BT-549, 48 h, read-out: Activity; in short: as §2
786-0 = assay: Cytotoxicity against human 786-0 cells assessed as cell growth at 10 uM after 48 hrs by SRB assay relative to control; type: functional; conditions: 786-0, 48 h, read-out: Activity; in short: as §2
NCI/ADR-RES = assay: Cytotoxicity against human NCI/ADR-RES cells assessed as cell growth at 10 uM after 48 hrs by SRB assay relative to control; type: functional; conditions: read-out: Activity; in short: as §1
MDA-MB-468 = assay: Cytotoxicity against human MDA-MB-468 cells assessed as cell growth at 10 uM after 48 hrs by SRB assay relative to control; type: functional; conditions: MDA-MB-468, 48 h, read-out: Activity; in short: as §1
SR = assay: Cytotoxicity against human SR cells assessed as cell growth at 10 uM after 48 hrs by SRB assay relative to control; type: functional; conditions: read-out: Activity
In short: (§3)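 NCI-60 one-dose screen run by NCI DTP: each cell line exposed to a single 10 µM dose, and percentage growth recorded against untreated growth.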

SK-MEL-28 = assay: Cytotoxicity against human SK-MEL-28 cells assessed as cell growth at 10 uM after 48 hrs by SRB assay relative to control; type: functional; conditions: SK-MEL-28, 48 h, read-out: Activity; in short: as §1
KM12 = assay: Cytotoxicity against human KM12 cells assessed as cell growth at 10 uM after 48 hrs by SRB assay relative to control; type: functional; conditions: KM12, 48 h, read-out: Activity; in short: as §2
OVCAR-5 = assay: Cytotoxicity against human OVCAR5 cells assessed as cell growth at 10 uM after 48 hrs by SRB assay relative to control; type: functional; conditions: OVCAR-5, 48 h, read-out: Activity; in short: as §1
Malme-3M = assay: Cytotoxicity against human MALME-3M cells assessed as cell growth at 10 uM after 48 hrs by SRB assay relative to control; type: functional; conditions: read-out: Activity; in short: as §2
HCC 2998 = assay: Cytotoxicity against human HCC2998 cells assessed as cell growth at 10 uM after 48 hrs by SRB assay relative to control; type: functional; conditions: HCC 2998, 48 h, read-out: Activity; in short: as §2
PC-3 [2] = assay: Cytotoxicity against human PC3 cells assessed as cell growth at 10 uM after 48 hrs by SRB assay relative to control; type: functional; conditions: PC-3, 48 h, read-out: Activity; in short: as §1
SNB-19 = assay: Cytotoxicity against human SNB19 cells assessed as cell growth at 10 uM after 48 hrs by SRB assay relative to control; type: functional; conditions: SNB-19, 48 h, read-out: Activity; in short: as §3
MOLT-4 = assay: Cytotoxicity against human MOLT4 cells assessed as cell growth at 10 uM after 48 hrs by SRB assay relative to control; type: functional; conditions: MOLT-4, 48 h, read-out: Activity; in short: as §1
HOP-62 = assay: Cytotoxicity against human HOP62 cells assessed as cell growth at 10 uM after 48 hrs by SRB assay relative to control; type: functional; conditions: HOP-62, 48 h, read-out: Activity; in short: as §2
PC-3 [3] = assay: Cytotoxicity against human PC3 cells after 48 hrs by SRB assay; type: functional, cell-based; conditions: PC-3, 48 h
In short: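 Second-stage NCI-60 panel run by the NCI Developmental Therapeutics Program, covering nine tumour subpanels. Five concentrations were tested: 0.01, 0.1, 1, 10 and 100 μM. Percentage growth at each level was plotted against log10 drug concentration. GI50, TGI and LC50 were read from these dose-response curves. Subpanel MID values were divided into the full-panel MID to give selectivity ratios.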

UACC-62 = assay: Cytotoxicity against human UACC62 cells assessed as cell growth at 10 uM after 48 hrs by SRB assay relative to control; type: functional; conditions: UACC-62, 48 h, read-out: Activity; in short: as §3
U-251 = assay: Cytotoxicity against human U251 cells assessed as cell growth at 10 uM after 48 hrs by SRB assay relative to control; type: functional; conditions: U-251, 48 h, read-out: Activity; in short: as §3

Row | SMILES | growth at 10 µM (NCI-H322M) | IC50 (DU-145) | growth at 10 µM (SN12C) | growth at 10 µM [1] | growth at 10 µM (CCRF-CEM) | growth at 10 µM (IGROV-1) | growth at 10 µM (HL-60(TB)) | growth at 10 µM (MCF7) | growth at 10 µM (OVCAR-4) | growth at 10 µM (RPMI-8226) | growth at 10 µM (CAKI-1) | growth at 10 µM (786-0) | growth at 10 µM (NCI/ADR-RES) | growth at 10 µM (MDA-MB-468) | growth at 10 µM (SR) | growth at 10 µM (SK-MEL-28) | growth at 10 µM (KM12) | growth at 10 µM (Malme-3M) | growth at 10 µM (HCC 2998) | growth at 10 µM (SNB-19) | also measured
1 | CC(C)Sc1cc2c(c3nsnc13)C(=O)c1ccccc1C2=O | -0.8% | 4.53 µM | -28.6% | -6.58% | -45% | -32.9% | -41.2% | -68.8% | -100% | -38% | -5.68% | 12.4% | -24.9% | -78.8% | -48% | -8.32% | 19.3% | -86% | 21% | 21.9% | Activity (DU-145): Dose-dependent effect; growth at 10 µM (HT-29): 48.1%; growth at 10 µM (BT-549): 10.8%; growth at 10 µM (OVCAR-5): -27.9%; growth at 10 µM (PC-3 [2]): -13.4%; growth at 10 µM (MOLT-4): -54.6%; growth at 10 µM (HOP-62): 13.2%; IC50 (PC-3 [3]): 3.69 µM; growth at 10 µM (UACC-62): -57.1%; growth at 10 µM (U-251): -23.1%
2 | O=C1c2ccccc2C(=O)c2c1ccc1nsnc21 | 126% | 7.41 µM | -73.3% | 103% | -30.8% | -88.3% | -21.8% | -50.7% | -94.4% | -28% | 1.97% | -26% | -2.53% | -73.2% | 4.96% | 15.5% | 98.6% | -71.6% | -0.74% | 79% | growth at 10 µM (HT-29): 117%; growth at 10 µM (OVCAR-5): -20.1%; growth at 10 µM (MOLT-4): -40.1%; growth at 10 µM (HOP-62): -100%; IC50 (PC-3 [3]): 2.5 µM; growth at 10 µM (UACC-62): -82.3%; growth at 10 µM (U-251): -89.3%
3 | Cc1cccc(C)c1Sc1cc2c(c3nsnc13)C(=O)c1ccccc1C2=O | 83.8% | 7.88 µM | 67.7% | 82.4% | 34.8% | 66.4% | 47.8% | 68.6% | 4% | 55.6% | 61% | 115% | 59.7% | 45.9% | 35.5% | 89.3% | 96% | 73.7% | 101% | 94.8% | growth at 10 µM (HT-29): 97.7%; growth at 10 µM (BT-549): 105%; growth at 10 µM (OVCAR-5): 114%; growth at 10 µM (PC-3 [2]): 59.9%; growth at 10 µM (MOLT-4): 32.6%; growth at 10 µM (HOP-62): 90%; IC50 (PC-3 [3]): 6.74 µM; growth at 10 µM (UACC-62): 91.7%; growth at 10 µM (U-251): 53.9%
4 | O=C1c2ccccc2C(=O)c2c1cc(SCc1ccccc1)c1nsnc21 | 98.4% | 6.35 µM | 66.1% | 95% | 0.65% | 43.9% | 70.3% | 56.4% | -68.2% | 43.2% | 73.8% | 92.6% | 62.3% | -85.3% | 1.25% | 95% | 103% | 80.8% | 115% | 94.3% | growth at 10 µM (BT-549): 96.2%; growth at 10 µM (PC-3 [2]): 38.4%; growth at 10 µM (MOLT-4): -21%; growth at 10 µM (HOP-62): 83.7%; IC50 (PC-3 [3]): > 15 µM; growth at 10 µM (UACC-62): 43.1%; growth at 10 µM (U-251): 30.5%
